The target in data set [1] is T1, ORAI1/STIM1 (Homo sapiens) (UniProt Q96D31+Q13586). The data set can be described thus: Inhibition of STIM1/Orai1 (unknown origin) expressed in HEK293 cells assessed as reduction in tBHQ-induced calcium response by measuring decrease in calcium entry AUC at 10 uM relative to control. The format is cell-based. In outline:
(§1)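 HEK cells, calcium imaging by fluorescence microscopy. Ca2+ added after 600 s and intracellular levels recorded. Traces averaged over 200 cells, then scored as AUC, peak amplitude and slope of the Ca2+ rise versus untreated control. Compound working solutions diluted from a 50 mM DMSO stock to 0.1% DMSO in physiologic buffer.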

Data set [2] is described as follows: Thermodynamic aqueous solubility. The format is physicochemical. The conditions noted are these: read-out: Therm_solubility. In outline:
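About 3 mg compound in 3 mL deionized water, vortexed, sonicated 5 min, then shaken overnight at 25 °C. Filtered through a 0.22 μm membrane, DMSO added, diluted about 1:10 in water. Quantified by LC–UV against DMSO standard solutions.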

Data set [3] deals with T1, ORAI1/STIM1 (Homo sapiens). The data set can be described thus: Inhibition of STIM1/Orai1 (unknown origin) expressed in HEK293 cells assessed as reduction in tBHQ-induced calcium response by measuring decrease in peak amplitude of calcium entry at 10 uM relative to control. The format is cell-based. In outline: as §1
Data set [4] can be described thus: Drug metabolism in mouse liver microsomes assessed as amide hydrolysis. The format is ADME, Microsome. In outline:
(§2)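 Pooled male CD-1 mouse liver microsomes, phase I and glucuronidation (phase II) incubations. Substrate at 50 μM. Metabolites characterized by HRMS. For metabolic activation studies, 3 mM GSH added as trapping agent.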
For orientation: Liver microsomes are vesicles of endoplasmic reticulum, rich in cytochrome P450 enzymes.

For data set [5], the target named is T1, ORAI1/STIM1 (Homo sapiens). The data set can be described thus: Inhibition of STIM1/Orai1 (unknown origin) expressed in HEK293 cells assessed as reduction in tBHQ-induced calcium response by measuring decrease in slope of calcium entry at 10 uM relative to control. The format is cell-based. The gist of the method: as §1
Data set [6] relates to HEK293. The data set can be described thus: Cytotoxicity in HEK293 cells assessed as cell viability at 10 uM after 24 hrs by MTT assay. The format is cell-based. Particulars: human, hek293, 24 h. In outline:
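MTT viability assay. HEK cells seeded at 20,000 per well, treated 24 h after plating for a further 24 h. MTT at 0.25 mg/mL final for 60 min at 37 °C. Crystals dissolved in isopropyl alcohol/HCl (1 M), absorbance read at 570 nm. Compounds diluted to 0.1% DMSO in culture medium.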

A short description of data set [7]: Drug metabolism in mouse liver microsomes assessed as O-demethylation. The format is ADME, Microsome. In outline:
as §2

In the next data set the target is ORAI1/STIM1 (Homo sapiens, UniProt Q13586+Q96D31). The data set can be described thus: Inhibition of STIM1/Orai1 (unknown origin) expressed in HEK293 cells assessed as reduction in tBHQ-induced calcium response. The format is cell-based.
Data set [8] deals with T1, ORAI1/STIM1 (Homo sapiens). The data set can be described thus: Inhibition of STIM1/Orai1 (unknown origin) expressed in HEK293 cells assessed as reduction in tBHQ-induced calcium response at 10 uM relative to control. The format is cell-based. In outline:
as §1

Data set [9] has as its system HEK293. The data set can be described thus: Cytotoxicity in HEK293 cells assessed as cell viability at 50 uM after 72 hrs by MTT assay. The format is cell-based. Particulars: human, hek293, 72 h. In outline: (§3)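 MTT viability in HEK cells after 72 h treatment at 50 μM, with or without 100 μM uridine. MTT at 0.25 mg/mL final for 60 min at 37 °C, solubilized in isopropyl alcohol/HCl (1 M), absorbance read at 570 nm. Mean ± SEM, Student t-test against control.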

Data set [10] in a line: Inhibition of CRAC (unknown origin). Set-up: species or system Homo sapiens.
Data set [11] has as its system HEK293. The data set can be described thus: Cytotoxicity in HEK293 cells assessed as cell viability at 50 uM after 72 hrs in presence of excess uridine by MTT assay. The format is cell-based. Particulars: human, hek293, 72 h. The gist of the method:
as §3
(Tetrazolium assays rely on reduction of a dye to a coloured formazan, in cell work by metabolically active cells.)

Data set [12] in a line: Metabolic stability in mouse liver microsomes assessed as compound remaining after 1 hr. The format is ADME, Microsome. The conditions noted are these: read-out: Stabilty. In outline:
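Pooled male CD-1 mouse liver microsomes (20 mg/mL protein stock), NADPH-activated. Substrate at 5 μM. Residual parent measured after 1 h incubation.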

The test system of data set [13] is Mus musculus. The data set can be described thus: Anti pancreatitis activity in C57BL/6 mouse model of cerulein-induced acute pancreatitis assessed as amelioration of histological scores at 10 mg/kg, ip administered 30 and 150 mins after the first cerulein injection measured 5 hrs after first cerulein injection by H and E staining based assay. The format is functional, organism-based. The gist of the method:
(§4)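 Acute pancreatitis induced in mice by i.p. cerulein injections. Test agent given i.p. at 10 mg/kg, 30 and 150 min after the first cerulein injection. Pancreas collected 5 h after the first cerulein injection, H&E stained and scored histologically for inflammation and edema.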

The subject of data set [14] is Mus musculus. The data set can be described thus: Anti pancreatitis activity in C57BL/6 mouse model of cerulein-induced acute pancreatitis assessed as reduction of inflammation and edema at 10 mg/kg, ip administered 30 and 150 mins after the first cerulein injection measured 5 hrs after first cerulein injection by H and E staining based assay. The format is functional, organism-based. In outline:
as §4

Data set [15] can be described thus: Drug metabolism in mouse liver microsomes assessed as hydroxylation by high-resolution mass spectrometry. The format is ADME, Microsome. The gist of the method: as §2
Data set [16] is described as follows: Drug metabolism in mouse liver microsomes assessed as acyl glucuronide metabolite formation in presence of UDPGA by high-resolution mass spectrometry. The format is ADME, Microsome. In outline:
as §2

The nature of data set [17]: Volume of distribution in C57BL/6 mouse at 7 mg/kg, iv dosed as single administration measured up to 24 hrs. The format is ADME, organism-based. Particulars: in vivo.
The nature of data set [18]: Clearance in C57BL/6 mouse at 7 mg/kg, iv dosed as single administration measured up to 24 hrs. The conditions noted are these: in vivo. The format is ADME, organism-based.
A short description of data set [19]: Half life in C57BL/6 mouse at 7 mg/kg, iv dosed as single administration measured up to 24 hrs. The conditions noted are these: in vivo. The format is ADME, organism-based.
Data set [20] relates to HEK293. The data set can be described thus: Cytotoxicity in HEK293 cells assessed as cell viability up to 60 uM after 72 hrs in presence of excess uridine by MTT assay. The format is cell-based. The conditions noted are these: human, hek293, 72 h.
Data set [21] is described as follows: Drug metabolism in mouse liver microsomes assessed as O-demethylation by high-resolution mass spectrometry. The format is ADME, Microsome. The gist of the method: as §2
Data set [22] can be described thus: Cmax in C57BL/6 mouse at 7 mg/kg, iv dosed as single administration measured up to 24 hrs. The format is ADME, organism-based. Set-up: route intravenous, dose 7 mg/kg, time <=24. The conditions noted are these: in vivo.
Data set [23] is described as follows: Drug metabolism in mouse liver microsomes assessed as oxidation by high-resolution mass spectrometry. The format is ADME, Microsome. In outline:
as §2

Data set [24] can be described thus: Thermodynamic aqueous solubility at 6 mg/mL in saline containing 10% DMSO + 20% PEG400. Particulars: buffer.
Data set [25] can be described thus: Half life in C57BL/6 mouse ip dosed as single administration measured up to 24 hrs. Particulars: in vivo.
Data set [26] deals with T1, ORAI1/STIM1 (Homo sapiens). The data set can be described thus: Activation of STIM1/Orai1 (unknown origin) expressed in HEK293 cells assessed as increase in tBHQ-induced calcium response by measuring increase in AUC of calcium entry at 10 uM relative to control. The format is cell-based. The conditions noted are these: filed as opener, dose 3.0 µM, in the assay text read “at 3 uM” for “at 10 uM”. The gist of the method:
as §1

Data set [27] addresses T1, ORAI1/STIM1 (Homo sapiens). The data set can be described thus: Activation of STIM1/Orai1 (unknown origin) expressed in HEK293 cells assessed as increase in tBHQ-induced calcium response by measuring increase in peak amplitude of calcium entry at 10 uM relative to control. The format is cell-based. The conditions noted are these: filed as opener, dose 3.0 µM, in the assay text read “at 3 uM” for “at 10 uM”. In outline:
as §1

The inhibition is the percentage by which the read-out fell short of the control. As a reminder, the IC50 is the concentration needed to halve the response being measured. What is called Vd is a proportionality between amount in the body and measured concentration, not a real space. One may read the Cmax as the highest concentration seen after dosing. What is called half-life is the time in which the quantity being followed falls by half. A higher half-life goes with slow decline.

Molecules are shown by their SMILES. ≈ marks a conversion by molar mass, not a printed value. Calls of active or inactive are those of the source. The rule behind the calls is not given here.

T1 sequence (Q13586 23-685 partner limits assumed): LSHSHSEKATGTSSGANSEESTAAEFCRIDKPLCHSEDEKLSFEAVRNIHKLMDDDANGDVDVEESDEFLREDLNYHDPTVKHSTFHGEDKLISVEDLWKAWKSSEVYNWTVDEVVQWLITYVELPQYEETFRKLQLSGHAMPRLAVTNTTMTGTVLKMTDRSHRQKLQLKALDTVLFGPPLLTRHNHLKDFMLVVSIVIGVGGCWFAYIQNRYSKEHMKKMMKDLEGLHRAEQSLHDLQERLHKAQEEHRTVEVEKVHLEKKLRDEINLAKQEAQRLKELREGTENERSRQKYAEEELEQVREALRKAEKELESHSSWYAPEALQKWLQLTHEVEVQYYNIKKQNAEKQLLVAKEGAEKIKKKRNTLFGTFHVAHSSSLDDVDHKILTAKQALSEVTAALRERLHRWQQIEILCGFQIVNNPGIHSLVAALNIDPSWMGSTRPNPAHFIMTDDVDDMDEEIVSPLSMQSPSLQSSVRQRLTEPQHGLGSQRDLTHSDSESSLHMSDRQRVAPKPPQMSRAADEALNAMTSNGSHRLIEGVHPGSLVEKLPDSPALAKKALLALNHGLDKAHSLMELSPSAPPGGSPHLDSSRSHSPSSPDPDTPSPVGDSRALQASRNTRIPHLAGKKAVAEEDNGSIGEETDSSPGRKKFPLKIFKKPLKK
T1 sequence (Q96D31 whole entry): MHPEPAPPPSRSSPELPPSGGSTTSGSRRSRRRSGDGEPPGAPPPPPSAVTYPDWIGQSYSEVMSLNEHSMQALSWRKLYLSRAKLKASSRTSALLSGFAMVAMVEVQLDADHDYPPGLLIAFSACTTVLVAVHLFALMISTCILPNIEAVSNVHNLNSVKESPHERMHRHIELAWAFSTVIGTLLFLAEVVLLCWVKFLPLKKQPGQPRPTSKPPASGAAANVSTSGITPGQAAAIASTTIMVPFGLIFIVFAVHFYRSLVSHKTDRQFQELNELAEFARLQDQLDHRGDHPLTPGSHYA
Chain of ORAI1/STIM1 (Q96D31 whole entry): as above
Chain of ORAI1/STIM1 (Q13586 whole entry): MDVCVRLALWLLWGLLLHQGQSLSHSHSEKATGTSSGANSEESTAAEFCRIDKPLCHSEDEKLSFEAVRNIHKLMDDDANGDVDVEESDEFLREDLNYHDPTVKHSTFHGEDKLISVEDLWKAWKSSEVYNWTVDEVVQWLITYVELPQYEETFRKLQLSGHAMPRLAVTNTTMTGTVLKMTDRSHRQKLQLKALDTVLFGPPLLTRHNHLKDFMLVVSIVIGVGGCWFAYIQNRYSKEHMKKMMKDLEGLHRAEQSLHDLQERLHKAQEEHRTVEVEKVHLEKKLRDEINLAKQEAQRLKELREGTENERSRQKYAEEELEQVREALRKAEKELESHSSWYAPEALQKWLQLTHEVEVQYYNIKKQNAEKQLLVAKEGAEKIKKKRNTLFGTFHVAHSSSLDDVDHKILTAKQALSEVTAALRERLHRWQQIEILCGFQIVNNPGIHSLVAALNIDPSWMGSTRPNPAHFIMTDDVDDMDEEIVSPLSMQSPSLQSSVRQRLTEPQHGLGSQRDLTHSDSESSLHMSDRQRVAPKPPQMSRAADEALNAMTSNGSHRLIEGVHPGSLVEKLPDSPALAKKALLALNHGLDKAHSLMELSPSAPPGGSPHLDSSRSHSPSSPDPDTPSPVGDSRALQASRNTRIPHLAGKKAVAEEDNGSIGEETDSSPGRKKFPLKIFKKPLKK

As for `COc1ccc(OC)c(-c2ccc(NC(=O)c3ccncc3F)cc2)c1`, the inhibition result in data set [1], in data set [3] and in data set [5] was “Active” in each case. The solubility thermodynamic in [2] was 0.28 µg/mL (≈ 0.795 µM). For the same molecule, the Drug metabolism entry in data set [4] and in data set [7] was “Metabolite_Detected” throughout. Also, the Activity with HEK293 [6] is 75.8%; in the data set with HEK293 [9] it was “Toxic”; in the data set on HEK293 [11], “Non-Toxic”. Moreover, the values for the IC50 (at ORAI1/STIM1; in data set [10]) were 0.228 µM and 1.4 µM, respectively. For the same molecule, the inhibition in data set [8] (dose 10.0 µM) was 90.8%. Further, in data set [12], the remaining at 1 h amounted to 15%.

With `COc1cccc(-c2ccc(-n3cc(-c4cccc(C(=O)O)c4)nn3)cc2)c1OC` [listing 1 of 2 here], the inhibition entry in [1], in [3] and in [5] was “Active” in each case. Further, the outcome with Mus musculus [13] and in the data set on Mus musculus [14] was Active. For the same molecule, the inhibition in data set [8] (dose 3.0 µM, in the assay text read “at 3 uM” for “at 10 uM”) turned out to be 96.5%.

For the molecule `COc1cccc(-c2ccc(-n3cc(-c4cccc(C(=O)O)c4)nn3)cc2)c1OC` [listing 2 of 2 here], the Drug metabolism entry in data set [15], in data set [16], in data set [21] and in data set [23] was “Metabolite_Detected” in each case. Moreover, in data set [17], the Vd was 2.3 L/kg. Moreover, the CL in data set [18] was found to be 8.3 mL/min/kg. In addition, the Activity in the data set with HEK293 [6] is listed as 85.6%; in the data set on HEK293 [20], “Non-Toxic”; with HEK293 [9], “Non-Toxic”; in the data set on HEK293 [11] it was “Non-Toxic”. The molecule further showed a t1/2 in data set [19] of 3.2 h. The IC50 at ORAI1/STIM1 was 0.851 µM. This molecule had a Cmax in data set [22] of 16800 ng/mL.

For the molecule `COc1cccc(-c2ccc(-n3cc(-c4cccc(C(=O)[O-])c4)nn3)cc2)c1OC.[Na+]`, the solubility thermodynamic in [2] was 1530 µg/mL. The Therm_solubility entry in [24] is “Soluble”. Besides, the remaining at 1 h in [12] was 75%.

With `CCCC(C)OC(=O)c1cnn(-c2ccc(-n3cc(-c4cccc(C(=O)O)c4)nn3)cc2)c1C(F)(F)F` (stereo not drawn), the half-life in data set [25] is 1.3 h.

As to `COc1cccc(OC)c1-c1ccc(-c2cn(-c3cccc(C(=O)O)c3)nn2)cc1`, the result in data set [26] and in data set [27] was Active.

The record behind these values is ChEMBL document CHEMBL4673335, “Store-Operated Calcium Entry as a Therapeutic Target in Acute Pancreatitis: Discovery and Development of Drug-Like SOCE Inhibitors” (J Med Chem, 2020).
